According to ChEMBL document CHEMBL1121881 (1981):

Experiments:
Type in all cases: functional
[1] = test system: Mus musculus; assay: Compound was evaluated for the antimetrazole effect by administering through intravenous route at the pretreatment period of 120 min
In short: (§1)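 Male CFLP outbred albino mice (19–21 g) dosed iv, 5–240 min before challenge. Vehicle: 5 mg compound in propylene glycol/Chremofor EL/distilled water (2:1:7 mL), diluted with distilled water. Metrazol (pentylenetetrazol) 125 mg/kg sc in distilled water. Mice counted protected if no tonic-extensor convulsions over 60 min of observation. ED50 and confidence limits by Litchfield–Wilcoxon.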

[2] = test system: Mus musculus; assay: Compound was evaluated for the muscle relaxant effect by administering through intravenous route at the pretreatment period of 240 min
In short: (§2)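 Rotarod test in male CFLP mice (19–21 g) given compound iv 5–240 min beforehand, in propylene glycol/Chremofor EL/water vehicle diluted with distilled water. Mice were preselected and trained to stay 120 s on a 20 mm rod turning at 12 min⁻¹. Fallers were expressed as percentage of the dose group. ED50 by Litchfield–Wilcoxon.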

[3] = test system: Mus musculus; assay: Compound was evaluated for the muscle relaxant effect by administering through intravenous route at the pretreatment period of 120 min; in short: as §2
[4] = test system: Mus musculus; assay: Compound was evaluated for the antimetrazole effect by administering through intravenous route at the pretreatment period of 240 min; in short: as §1
[5] = test system: Mus musculus; assay: Compound was evaluated for the antimetrazole effect by administering through intravenous route at the pretreatment period 240 min; in short: as §1
[6] = test system: Mus musculus; assay: Oxazepam brain level after 120 minutes of administration of 0.32 mg/kg in antimetrazole assay
[7] = test system: Mus musculus; assay: Compound was evaluated for the antimetrazole effect by administering through intravenous route at the pretreatment period of 20 min; in short: as §1
[8] = test system: Mus musculus; assay: Oxazepam brain level after 30 minutes of administration of 0.28 mg/kg in antimetrazole assay
[9] = test system: Mus musculus; assay: Ester brain level after 30 minutes of administration of 2.82 mg/kg in muscle relaxant assay
[10] = test system: Mus musculus; assay: Oxazepam brain level after 10 minutes of administration of 0.46 mg/kg in antimetrazole assay
[11] = test system: Mus musculus; assay: Compound was evaluated for the muscle relaxant effect by administering through intravenous route at the pretreatment period of 5 min; in short: as §2
[12] = test system: Mus musculus; assay: Compound was evaluated for the antimetrazole effect by administering through intravenous route at the pretreatment period of 10 min; in short: as §1
[13] = test system: Mus musculus; assay: Compound was evaluated for the muscle relaxant effect by administering through intravenous route at the pretreatment period of 20 min; in short: as §2
[14] = test system: Mus musculus; assay: Compound was evaluated for the muscle relaxant effect by administering through intravenous route at the pretreatment period of 2400 min
[15] = test system: Mus musculus; assay: Ester brain level after 5 minutes of administration of 1.07 mg/kg in antimetrazole assay
[16] = test system: Mus musculus; assay: Ester brain level after 30 minutes of administration of 0.28 mg/kg in antimetrazole assay
[17] = test system: Mus musculus; assay: Oxazepam brain level after 5 minutes of administration of 1.07 mg/kg in antimetrazole assay
[18] = test system: Mus musculus; assay: Ester brain level after 5 minutes of administration of 0.96 mg/kg in muscle relaxant assay
[19] = test system: Mus musculus; assay: Compound was evaluated for the antimetrazole effect by administering through intravenous route at the pretreatment period of 5 min; in short: as §1
[20] = test system: Mus musculus; assay: Oxazepam brain level after 30 minutes of administration of 2.82 mg/kg in muscle relaxant assay
[21] = test system: Mus musculus; assay: Ester brain level after 10 minutes of administration of 0.46 mg/kg in antimetrazole assay
[22] = test system: Mus musculus; assay: Oxazepam brain level after 5 minutes of administration of 0.96 mg/kg in muscle relaxant assay
[23] = test system: Mus musculus; assay: Compound was evaluated for the muscle relaxant effect by administering through intravenous route at the pretreatment period of 10 min; in short: as §2
[24] = test system: Mus musculus; assay: Ester brain level after 120 minutes of administration of 0.32 mg/kg in antimetrazole assay

Row | SMILES | ED50 [1] | ED50 [2] | ED50 [3] | ED50 [4] | ED50 [7] | ED50 [11] | ED50 [12] | ED50 [13] | ED50 [19] | ED50 [23] | also measured
1 | CC(C)(C)C(=O)OC1N=C(c2ccccc2)c2cc(Cl)ccc2NC1=O (stereo not given) [PIVOXAZEPAM] | 0.61 mg/kg | 9 mg/kg | 5.6 mg/kg | 0.8 mg/kg |  |  |  |  |  |  | 
2 | CC(=O)OC1N=C(c2ccccc2)c2cc(Cl)ccc2NC1=O (stereo not given) | 0.47 mg/kg | 4.8 mg/kg | 2.6 mg/kg |  |  |  |  |  |  |  | ED50 [5]: 1.17 mg/kg
3 | CCC(CC)C(=O)OC1N=C(c2ccccc2)c2cc(Cl)ccc2NC1=O (stereo not given) | 0.32 mg/kg |  | 4.7 mg/kg | 1.97 mg/kg | 0.31 mg/kg | 0.95 mg/kg | 0.46 mg/kg | 0.36 mg/kg | 1.07 mg/kg | 0.61 mg/kg | Brain level [6]: 344 pM/g; Brain level [8]: 286 pM/g; Brain level [9]: 1820 pM/g; Brain level [10]: 339 pM/g; ED50 [14]: 9.1 mg/kg; Brain level [15]: 1250 pM/g; Brain level [16]: 187 pM/g; Brain level [17]: 374 pM/g; Brain level [18]: 1440 pM/g; Brain level [20]: 5160 pM/g; Brain level [21]: 383 pM/g; Brain level [22]: 480 pM/g; Brain level [24]: 95 pM/g
4 | O=C1Nc2ccc(Cl)cc2C(c2ccccc2)=NC1O (stereo not given) [OXAZEPAM] | 0.49 mg/kg | 6.6 mg/kg | 2.4 mg/kg | 0.62 mg/kg | 0.21 mg/kg | 0.96 mg/kg | 0.16 mg/kg | 0.8 mg/kg | 0.18 mg/kg | 0.86 mg/kg | 
